Results collected from several papers.
Compare with care: the assays were run in different laboratories.
MPO: Myeloperoxidase (MPO, Homo sapiens, UniProt P05164)
FGR: Tyrosine-protein kinase Fgr (FGR, Homo sapiens, UniProt P09769)
SLC6A2: Sodium-dependent noradrenaline transporter (SLC6A2, Homo sapiens, UniProt P23975)

For `CC(C)OCCn1c(=S)[nH]c(=O)c2[nH]ccc21`, the remaining activity was 27.6% (MPO; enzyme activity, inhibitor; 0.68 µM).
The remaining binding of `CCCCC(=O)Nc1ccc(-c2ccc3ncn(CCC)c(=O)c3c2)cn1` is reported as 100% (FGR; binding, competition with immobilised ligand; 0.5 µM).
With `Cc1cc(O)c(-c2ccc([C@@H](C)CN(C)C)cc2)c2c1[nH]c(=O)c1sccc12` the inhibition was 13.6% (STE20/SPS1-related proline-alanine-rich protein kinase (STK39, Homo sapiens, UniProt Q9UEW8); enzyme activity, inhibitor; 0.1 µM).
With `CNC(=O)[C@@]12C[C@@H]1[C@@H](n1cnc3c(Nc4ccccc4)nc(C#Cc4ccc(Cl)s4)nc31)[C@H](O)[C@@H]2O` the inhibition was 77% (SLC6A2; ligand displacement, radioligand; 10 µM).
`NC/C(=C\F)COc1cccc(Cn2c(=S)[nH]c(=O)c3[nH]cnc32)c1` has an inhibition of 17.2% (MPO; enzyme activity, inhibitor, fluorescence; 1.4 nM).
For `COc1ccc2oc(-c3ccc4nc(N)oc4c3)c/c(=N\c3ccccc3NC(=O)CCN)c2c1`, the remaining binding was 94% (Fibroblast growth factor receptor 1 (FGFR1, Homo sapiens, UniProt P11362); binding; 1 µM).
With `CC(C)[C@@H](CN1CCc2ccccc2C1)NC(=O)c1cccc(-c2ccc(F)cc2)c1` the inhibition was 63.9% (Kappa-type opioid receptor (Oprk1, Mus musculus, UniProt P33534); ligand displacement, radioligand; 10 µM).
With `OC[C@@]12C[C@@H]1[C@@H](n1cnc3c(Nc4ccccc4)nc(I)nc31)[C@H](O)[C@@H]2O` the inhibition was 5% (SLC6A2; ligand displacement, radioligand; 10 µM).
`CC(=O)N[C@H](CCCNC(=N)N)C(=O)N[C@H]1CSSC[C@@H](C(N)=O)NC(=O)[C@H](Cc2c[nH]c3ccccc23)NC(=O)[C@H](CCCNC(=N)N)NC(=O)[C@@H](Cc2ccccc2)NC(=O)[C@H](Cc2c[nH]cn2)NC(=O)[C@H](CCC(=O)O)NC1=O` gave an Emax of 100% (Melanocortin receptor 4 (MC4R, Homo sapiens, UniProt P32245); cAMP, agonist; CHO-K1).
For `N#CC[C@@]12C[C@@H]1[C@@H](n1cnc3c(NCCCCCc4ccccc4)nc(I)nc31)[C@H](O)[C@@H]2O`, the inhibition was 4% (SLC6A2; ligand displacement, radioligand; 10 µM).
With `CCCCC[C@H](O)/C=C/[C@H]1C(=O)C[C@H](O)[C@@H]1C/C=C\CCCC(=O)O` the Emax was 101% (Prostaglandin D2 receptor (PTGDR, Homo sapiens, UniProt Q13258); G protein activation, agonist, BRET).
`N#CC[C@@]12C[C@@H]1[C@@H](n1cnc3c(NCCCCCCc4ccccc4)nc(I)nc31)[C@H](O)[C@@H]2O` gave an inhibition of 0% (SLC6A2; transporter uptake, inhibitor, radiometric; HEK293; 10 µM).
`C1=C/COCc2cc(ccc2OCCN2CCCC2)Nc2nccc(n2)-c2cccc(c2)COC/1` has a remaining signal of 96% (FGR; cell-free assay; 0.1 µM).
`COc1ccc(Cl)cc1-c1cc(=O)[nH]c(=S)n1CC(N)=O` gave a remaining activity of 2.31% (MPO; enzyme activity, inhibitor; 10 µM).
The inhibition of `CNc1nc(C#Cc2ccc(Cl)s2)nc2c1ncn2[C@H]1[C@H](O)[C@H](O)[C@]2(CC#N)C[C@H]12` is reported as 16% (SLC6A2; transporter uptake, inhibitor, radiometric; HEK293; 10 µM).
